Source: PubChem BioAssay AID1296 (Columbia University Molecular Screening Center, 2008)
Screen size: about 130,000 compounds; about 1,000 (0.77%) were called active. Another 1% or so got no clear call; they are omitted.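 Rule for the calls: active = activation at 2 µM above a set limit, confirmed on inspection of the cell images; inconclusive = above the set limit but not confirmed on image inspection; inactive = the rest.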 Shown is part of a subset that was picked to be rich in actives.

Assay: insulin gene promoter stimulation in islet cells – imaging, TRM-6 cells (human fetal islet line), eGFP reporter, cell count, primary screen (AID 1296;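 for activation: share of cells whose green reporter signal exceeds an intensity cutoff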)
Details: at 2 µM; activation: stronger effect = higher value, plate-scaled: unstimulated 0, stimulated control 100; normalized cell count: measured here: cell count (toxicity)
Method in brief: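 test system = TRM-6 insulin promoter–eGFP reporter cells | benchmarks = stimulated versus unstimulated wells as plate controls | read-out basis = percent cells above green-intensity threshold, converted to percent activation versus plate controls | detection = fixed-cell fluorescence microscopy, eGFP plus Hoechst | incubation = tamoxifen pre-incubation 15 h overnight, then compound exposure 48 h at 37 °C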

Structure (SMILES) | activation | normalized cell count
Cc1nc(CC(=O)NNS(=O)(=O)c2ccc(F)c(Cl)c2)cs1 | -7.69% (inactive) | 104%
CCOC(=O)c1c(NC(=O)CSc2nnc(C)c(=O)[nH]2)sc2c1CCC2 | 8.33% (inactive) | 125%
O=C(c1ccccc1)c1ccc2nc(N3CCCCC3)c3nncn3c2c1 | 320% (active) | 70%
COc1ccc(CC(=O)NCc2nnc(SCC(=O)Nc3ncc(C)s3)n2C)cc1 | -5.56% (inactive) | 192%
CN1/C(=C\C=C2\N=C(c3ccc(F)cc3)OC2=O)C(C)(C)c2ccccc21 | 121% (active) | 53.1%
CCn1c(Cc2cccs2)nnc1SCC(=O)c1ccc(C)cc1 | 433% (active) | 93.9%
COC(=O)c1ccc(Cc2ccccc2)o1 | -92.9% (inactive) | 83.1%
CS(=O)(=O)N(CC(=O)Nc1ccc(Cl)c(Cl)c1)C1CCCCC1 | 5.71% (inactive) | 124%
CC1Cc2ccccc2N1C(=O)CSc1nc2ccccc2o1 (configuration not stated) | 7.14% (inactive) | 87.7%
COc1cccc(OC)c1C(=O)Nc1ccc(Cc2ccncc2)cc1 | 6.67% (inactive) | 107%
Cc1ccccc1OCC(=O)NCC(=O)OCC(=O)c1ccc2ccccc2c1 | -2.78% (inactive) | 105%
CC(C)CNC(=S)Nc1ccc(F)cc1 | -6.9% (inactive) | 136%
CN1CCC(OC(=O)COc2ccc(Cl)cc2Cl)CC1 | 453% (active) | 63.1%
CCOC(=O)NN1C(=O)c2ccccc2NC1c1ccccc1O (configuration not stated) | 2.78% (inactive) | 107%
Cc1nn(-c2ccccn2)c2c1C(c1ccncc1)C1=C(CC(C)(C)CC1=O)N2 (configuration not stated) | -6.9% (inactive) | 120%
N#C/C(=C/c1ccc(N2CCCCC2)o1)C(=O)NCCc1c[nH]c2ccccc12 | 257% (active) | 92.9%
COc1ccc(-c2nc(-c3ccccc3)no2)c(OC)c1 | 0% (inactive) | 103%
COc1ccc(N2CCN(C(=O)c3ccc4c(Cl)c5c(nc4c3)CCCC5)CC2)cc1 | 0% (inactive) | 94.9%
CCN(CCO)C(=S)Nc1cc(C(=O)OC)ccc1C(=O)OC | 3.45% (inactive) | 127%

Structure (SMILES) | activation | normalized cell count
CCOC(=O)C(NC(=O)CC(C)C)(Nc1sc2c(c1C(N)=O)CCCC2)C(F)(F)F (configuration not stated) | 450% (active) | 72.9%
COc1cc(/C=C2/C(=O)ON=C2C)ccc1OCc1cccc(F)c1 | 0% (inactive) | 98.9%
CSc1ccccc1NC(=O)Cc1ccc(Br)cc1 | -3.85% (inactive) | 70.6%
CN=C1S/C(=C\c2ccc(Sc3ccc(Cl)cc3)o2)C(=O)N1C | -2.7% (inactive) | 43.5%
Cc1cccc(C)c1OC(=O)CSc1nnc(-c2ccccc2)o1 | 487% (active) | 75.9%
O=C(CN1C(=O)NC2(CCCCC2)C1=O)NCCC1=CCCCC1 | -3.7% (inactive) | 86.8%
Cn1cc(/C=C/c2nc3ccccc3c(=O)n2-c2cccc([N+](=O)[O-])c2)c2ccccc21 | -9.09% (inactive) | 111%
CCOc1nnc(C)c2c(C)n(-c3cccc(Cl)c3)nc12 | 162% (active) | 134%
O=C(O)COc1ccc(/C=N/O)cc1Br | 8.33% (inactive) | 101%
O=C(CSc1nnc(-c2c[nH]c3ccccc23)o1)c1ccccc1 | 0% (inactive) | 133%
Cc1ccc2c(Cl)c(C(=O)NCCCn3ccnc3)sc2c1 | 352% (inactive) | 42%
CCCCOc1ccc(C(=O)NN2CCN(C)CC2)cc1 | 0% (inactive) | 149%
CCN(CC)C(=O)CSc1ncnc2c1cnn2-c1ccccc1 | 392% (inactive) | 43.6%
COc1cc(NC(=S)NCCSc2ccc(C)cc2)cc(OC)c1 | -3.12% (inactive) | 116%
Cc1ccc2c(NC(=O)C3CC3)cccc2n1 | 140% (active) | 109%
CCC(=O)/C(=C(/O)c1ccccc1)c1nc2ccccc2[nH]1 | 0% (inactive) | 134%
CCCC1NC(=S)NC(C)=C1C(C)=O (configuration not stated) | 7.14% (inactive) | 103%
CCCC(=O)Nc1ccc(C(=O)NCCCn2ccnc2)cc1 | 456% (active) | 48.4%
Cc1ccc(/C=C(\C#N)C(=O)Nc2cccc3ncccc23)o1 | 2.7% (inactive) | 106%

Structure (SMILES) | activation | normalized cell count
O=C1C(Cl)=C(N2CCOCC2)C(=O)N1c1ccccc1 | 0% (inactive) | 129%
Cn1c(SCC(=O)N2CCCc3ccccc32)nc2ccccc2c1=O | 57.1% (inactive) | 100%
CC1=NN(C(=O)Cc2ccc(C)cc2)C(O)(c2cccnc2)C1 (configuration not stated) | -5.41% (inactive) | 170%
Cc1nc(SCc2ccc(F)cc2)c([N+](=O)[O-])[nH]1 | 9.09% (inactive) | 97.3%
Cn1nccc1CNC(=O)c1ccnn1C | 7.69% (inactive) | 127%
CCNc1nc(NC(C)C)nc(N2CC(=O)N(CC(=O)OCC)C2=N)n1 | 344% (active) | 69.4%
Cc1nc2ccccc2cc1C(=O)N/N=C/c1ccc([N+](=O)[O-])cc1 | -75% (inactive) | 81%
CC(=O)NCCC(=O)Nc1nc(C)c(Cc2ccc3c(c2)OCO3)s1 | 0% (inactive) | 42.1%
CN(c1ccccc1)c1ccc(/C=c2\s/c(=C(/C#N)C(=O)C(C)(C)C)n(Cc3ccco3)c2=O)cc1 | 178% (active) | 74.1%
Cc1nc2ccc(C(=O)N3CCSCC3)cc2s1 | 6.06% (inactive) | 60.2%
O=C(Nc1ccccc1F)c1ccc(Cn2cc(Br)cn2)cc1 | 0% (inactive) | 118%
CC(NC(=O)Nc1ccc2c(c1)OCO2)c1ccncc1 (configuration not stated) | -5.26% (inactive) | 112%
Cc1nn(Cc2ccc(C(=O)N3N=C(C(F)F)CC3(O)C(F)F)cc2)c(C)c1[N+](=O)[O-] (configuration not stated) | 4.44% (inactive) | 126%
Cc1nn(C)c(Oc2ccccc2)c1[N+](=O)[O-] | 7.04% (inactive) | 55.2%
Cc1nc2scc(-c3cccs3)c2c(=O)n1N | -9.8% (inactive) | 105%
CC(=O)c1cc(-c2ccccc2)n(CCC(=O)NC2CCCCCC2)c1C | 5.71% (inactive) | 127%
CC(C)C(C)(C#N)NC(=O)CSc1nncn1-c1ccccc1 (configuration not stated) | -7.14% (inactive) | 91.1%
Cc1ccccc1NC(=O)C(C)c1ccc(-c2ccccc2)c(F)c1 (configuration not stated) | -2.7% (inactive) | 168%
